# According to ChEMBL document CHEMBL4680184, “Simple amphiphilic α-hydrazido acids: Rational design, synthesis, and in vitro bioactivity profile of a novel class of potential antimicrobial compounds” (Eur J Med Chem, 2020):
# The source made the active and inactive calls. No cut-off for these calls is given here.
# Assays:
# [1] = test system: Staphylococcus aureus; experiment: Antibacterial activity against Staphylococcus aureus ATCC 29213; type: functional
# In short: (§1)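 Broth microdilution per CLSI: strains grown 6 h in BHI broth, diluted in Mueller-Hinton II broth to 1 × 10^6 cfu/mL, mixed 1:1 with serial dilutions of compound in MHII (compounds dissolved in sterile water); aerobic incubation 37 °C, 24 h. MIC = lowest concentration with no visible growth. Tetracycline internal control; triplicate.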
# [2] = test system: Pseudomonas aeruginosa; experiment: microbe, parasite or virus in culture; conditions: ATCC 27853
# [3] = test system: Escherichia coli; experiment: Antibacterial activity against Escherichia coli ATCC 25922; type: functional; in short: as §1
# [4] = test system: Enterococcus faecalis; experiment: Antibacterial activity against Enterococcus faecalis ATCC 29212; type: functional
# In short: (§2)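 Compounds dissolved in sterile water at the highest achievable concentration, then serially diluted in Mueller-Hinton II broth per CLSI broth microdilution. Strains grown 6 h in BHI, diluted in MHII to 1 × 10^6 cfu/mL final. Aerobic incubation 37 °C, 24 h; tetracycline internal control; bacteria-only growth controls. MIC = lowest concentration with no visible growth; triplicate.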
# [5] = test system: Escherichia coli; experiment: Antibacterial activity against Escherichia coli ATCC 25922 by broth microdilution method
# [6] = test system: Enterococcus faecium; experiment: Antibacterial activity against Enterococcus faecium ATCC 135562 by broth microdilution method; type: functional; in short: as §2
# [7] = test system: Staphylococcus aureus; experiment: Antibacterial activity against Staphylococcus aureus ATCC 29213 by broth microdilution method; type: functional; in short: as §2
# [8] = Hemolytic activity against human erythrocytes measured after 1 hr by microplate reader based spectrophotometric analysis; type: ADME, cell-based, Erythrocyte
# In short: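 Heparinized fresh human blood washed three times in PBS pH 7.4 (1000 g, 10 min), resuspended ~20 vol %. Equal volume with 1:2 serial dilutions of compound in PBS, 1 h at 37 °C; PBS and 0.2 vol % Triton X-100 controls. Supernatant diluted 1:60, A350 read. HC50 from three- or four-parameter Hill fit; mean of three replicates.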
# [9] = Retention time of the compound by RP-HPLC analysis; type: physicochemical
# In short: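 RP-HPLC on C18 column (5 µm, 200 × 4.6 mm), 0.5 mL/min; hydrochlorides at 0.5–1 mg/mL in water:2-propanol 70:30, gradient to 10:90 over 40 min, then 20 min at 10:90. Adjusted retention time = instrumental retention time minus hold-up time.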
# [10] = Therapeutic index, ratio of HC50 for human erythrocytes to MIC for Escherichia coli ATCC 25922; type: toxicity; conditions: read-out: TI
# [11] = test system: Escherichia coli; experiment: Antibacterial activity against Escherichia coli ATCC 25922 assessed as inhibition of visible growth after 24 hrs by broth microdilution method; type: functional; in short: as §2
# [12] = test system: Staphylococcus aureus; experiment: Antibacterial activity against Staphylococcus aureus ATCC 29213 assessed as inhibition of visible growth after 24 hrs by broth microdilution method; type: functional; in short: as §2
# [13] = test system: Enterococcus faecium; experiment: Antibacterial activity against Enterococcus faecium 135562 (35C) assessed as inhibition of visible growth after 24 hrs by broth microdilution method; type: functional; in short: as §2
# [14] = test system: Escherichia coli; experiment: Antibacterial activity against gentamicin-colistin-resistant Escherichia coli 288328 assessed as inhibition of visible growth after 24 hrs by broth microdilution method; type: functional; in short: as §1
# [15] = test system: Pseudomonas aeruginosa; experiment: Antibacterial activity against Pseudomonas aeruginosa ATCC 27853 assessed as inhibition of visible growth after 24 hrs by broth microdilution method; type: functional; in short: as §2
# [16] = Therapeutic index, ratio of HC50 for human erythrocytes to MIC for Staphylococcus aureus ATCC 29213; type: toxicity; conditions: read-out: TI
# [17] = test system: Staphylococcus aureus; experiment: Antibacterial activity against Staphylococcus aureus ATCC 29213 after preincubated with plasma for 6 hrs by broth microdilution method; type: functional, organism-based
# [18] = test system: Enterococcus faecalis; experiment: Antibacterial activity against Enterococcus faecalis ATCC 29212 assessed as inhibition of visible growth after 24 hrs by broth microdilution method; type: functional; in short: as §2
# [19] = Therapeutic index, ratio of HC50 for human erythrocytes to MIC for gentamycin-colistin-resistant Escherichia coli 288328; type: toxicity
# In short: (§3)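 TI = HC50/MIC. HC50: washed heparinized human erythrocytes (~20 vol % in PBS pH 7.4) mixed 1:1 with 1:2 serial compound dilutions in PBS, 1 h at 37 °C; supernatant A350 read; PBS and 0.2 vol % Triton X-100 as 0 and 100% lysis; HC50 by Hill logistic regression, mean of three replicates.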
# [20] = test system: Staphylococcus aureus; experiment: Antibacterial activity against linezolid-methicillin-resistant Staphylococcus aureus AOUC 0915 assessed as inhibition of visible growth after 24 hrs by broth microdilution method; type: functional; in short: as §1
# [21] = Therapeutic index, ratio of HC50 for human erythrocytes to MIC for linezolid-methicillin-resistant Staphylococcus aureus AOUC 0915; type: toxicity; in short: as §3
# [22] = test system: Cell membrane; experiment: Induction of outer membrane permeabilization in Escherichia coli ATCC 25922 assessed as increase in fluorescence intensity at 8 ug/ml measured every 1 sec for 10 mins by NPN-probe based assay; type: subcellular; conditions: dose 8.0 µg/ml, in the assay text read “every 0.1 sec” for “every 1 sec”
# In short: (§4)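 Midlog E. coli (6 h growth, 10^8 cells/mL) washed, resuspended in PBS pH 7.2, held at 4 °C, used within 3 h; equilibrated 15 min at 25 °C. NPN 1 µM working plus compound 8 µg/mL working. Fluorescence ex 350/em 420 nm, read every 0.1 s for 10 min; rate constant from exponential rise-to-maximum fit; probe-only, buffer controls.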
# [23] = test system: Cell membrane; experiment: Induction of outer membrane permeabilization in Escherichia coli ATCC 25922 assessed as rate constant by measuring NPN uptake at 8 ug/ml measured every 1 sec for 10 mins; type: subcellular; conditions: dose 8.0 µg/ml, in the assay text read “every 0.1 sec” for “every 1 sec”; in short: as §4
# [24] = test system: Cell membrane; experiment: Induction of outer membrane permeabilization in gentamycin-colistin resistant Escherichia coli 288328 assessed as rate constant by measuring NPN uptake at 8 ug/ml […]; conditions: dose 8.0 µg/ml
# [25] = test system: Cell membrane; experiment: Induction of inner membrane permeabilization in gentamycin-colistin resistant Escherichia coli 288328 assessed as increase in fluorescence intensity at 8 ug/ml measured every 1 sec for 10 mins by PI-probe based assay; type: subcellular; conditions: dose 8.0 µg/ml, in the assay text read “every 0.1 sec” for “every 1 sec”
# In short: (§5)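 Same washed midlog E. coli suspension (PBS pH 7.2, 10^8 cells/mL, 25 °C after 15 min equilibration). Propidium iodide 15 µM working with compound at 8 µg/mL working. Fluorescence ex 535/em 617 nm every 0.1 s over 10 min; rate constant from exponential rise-to-maximum fit; controls without cells or compound.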
# [26] = test system: Cell membrane; experiment: Induction of inner membrane permeabilization in Escherichia coli ATCC 25922 assessed as rate constant by measuring PI uptake at 8 ug/ml […]; conditions: dose 8.0 µg/ml
# [27] = test system: Cell membrane; experiment: Induction of inner membrane permeabilization in Escherichia coli ATCC 25922 assessed as increase in fluorescence intensity at 8 ug/ml measured every 1 sec for 10 mins by PI-probe based assay; type: subcellular; conditions: dose 8.0 µg/ml, in the assay text read “every 0.1 sec” for “every 1 sec”; in short: as §5
# [28] = test system: Cell membrane; experiment: Induction of outer membrane permeabilization in gentamycin-colistin resistant Escherichia coli 288328 assessed as increase in fluorescence intensity at 8 ug/ml measured every 1 sec for 10 mins by NPN-probe based assay; type: subcellular; conditions: dose 8.0 µg/ml, in the assay text read “every 0.1 sec” for “every 1 sec”; in short: as §4
# [29] = test system: Cell membrane; experiment: Induction of inner membrane permeabilization in gentamycin-colistin resistant Escherichia coli 288328 assessed as rate constant by measuring PI uptake at 8 ug/ml […]; conditions: dose 8.0 µg/ml
# [30] = Chemical stability of the compound in pH 1.5 hydrochloride solution at 1 ug/ml assessed as compound degradation after 8 weeks; type: physicochemical; conditions: buffer, pH 1.5, 1344 h, at 1 µg/mL
# [31] = Chemical stability of the compound in pH 7.4 phosphate buffered saline at 1 ug/ml assessed as compound degradation after 8 weeks; type: physicochemical; conditions: buffer, pH 7.4, 1344 h, at 1 µg/mL
# [32] = Chemical stability of the compound in hydrochloride water at 1 ug/ml assessed as compound degradation after 8 weeks; type: physicochemical; conditions: buffer, 1344 h, at 1 µg/mL
Molecule,HC50 at 1 h [8],Retention_time [9],selectivity ratio [10],MIC [11],MIC [12],MIC [13],MIC [14],MIC [15],selectivity ratio [16],Activity [17],MIC [18],selectivity ratio [19],MIC [20],selectivity ratio [21],other results
CN(C)[C@@H]1C(O)=C(C(N)=O)C(=O)[C@@]2(O)C(O)=C3C(=O)c4c(O)cccc4[C@@](C)(O)[C@H]3C[C@@H]12 [TETRACYCLINE],–,–,–,–,–,–,–,–,–,–,–,–,–,–,MIC [1]: 0.12 µg/mL; MIC [2]: 8 µg/mL; MIC [3]: 0.5 µg/mL; MIC [4]: 8 µg/mL
H-GIGKFLKKAKKFGKAFVKILKK-NH2 [PEXIGANAN],–,–,–,–,–,–,–,–,–,–,–,–,–,–,MIC [5]: 16 µg/mL; MIC [6]: 64 µg/mL; MIC [7]: 8 µg/mL
CCCCCCCCCCCCNC(=O)CN(NC(=O)c1ccccc1)C(=O)CN.Cl,195 µg/mL,19.7 min,49,4 µg/mL,4 µg/mL,4 µg/mL,4 µg/mL,64 µg/mL,49,Active,4 µg/mL,49,4 µg/mL,49,–
CCCCCCCCCCCCNC(=O)CN(NC(=O)C(C)(C)C)C(=O)CN.Cl,394 µg/mL,19.8 min,49,8 µg/mL,4 µg/mL,8 µg/mL,8 µg/mL,16 µg/mL,99,Active,8 µg/mL,49,4 µg/mL,99,Activity [22]: Active; Activity [23]: 0.25 min⁻¹; Activity [24]: 0.31 min⁻¹; Activity [25]: Active; Activity [26]: 0.22 min⁻¹; Activity [27]: Active; Activity [28]: Active; Activity [29]: 0.24 min⁻¹
CCCCCCCCNC(=O)CN(NC(=O)CCCCCCC)C(=O)CN.Cl,131 µg/mL,17.8 min,8.2,16 µg/mL,16 µg/mL,16 µg/mL,–,32 µg/mL,8.2,Active,32 µg/mL,–,–,–,Stabilty [30]: Stable; Stabilty [31]: Stable; Stabilty [32]: Stable
